Series [1] in a line: melting temperature; fluorescence melt of hairpins on a sequencing array, two-state fit, raised by 9.35 °C to match UV melts. The following applies: sodium 0.088 M. An outline of the steps: (§1)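 Cy3 signals were normalised both to pre-quench Cy3 and to control constructs. They came from library hairpins carrying annealed Cy3 and quencher oligos on a sequenced MiSeq flow cell, imaged in 50 mM Na-HEPES pH 8.0, 25 mM NaCl, in 2.5 °C steps up to 60 °C. Bootstrapped two-state fits gave melting temperature and folding enthalpy, and four replicates were combined by inverse variance. Fitted temperatures were then raised by 9.35 °C to match UV melts.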

The nature of series [2]: folding enthalpy; higher = less favourable; fluorescence melt of hairpins on a sequencing array, two-state fit. The following applies: sodium 0.088 M. The gist of the method:
as §1

As for GCCAGGCGAAAGCTTAGC ((.(.((....)).).)), the Tm in series [1] was 32.3 °C. The folding enthalpy in series [2] was -10.9 kcal/mol.
On the same counts, the results for GTTTTGGCGAAAGCCAAC (((..(((....)))))) are 38.6 °C and -8.06 kcal/mol.
Consider GGTTGGGAAACCAACC ((((((....)))))), for which, in series [1], the Tm stood at 60.4 °C. Further, the folding enthalpy in series [2] is -42.9 kcal/mol.
Taken in the same sequence, the figures for GATCATACGCATGATC ((((((....)))))) were 48 °C and -37 kcal/mol.
Taken in the same sequence, the figures for GTTTGCGAAAGCATGAAC ((((((....)))..))) were 26.4 °C and -8.14 kcal/mol.
Consider AGTACGAAAGTACT (((((....))))), for which the Tm in series [1] is 54.1 °C. In series [2], the folding enthalpy is -21.4 kcal/mol.
As to GTCAATGGAAACACTGAC ((((.((....)).)))), in series [1], the Tm was 34.5 °C. In addition, the folding enthalpy in series [2] was -22.1 kcal/mol.
On the same counts, the results for CGTAACGGAAACGTAACG (((.(((....))).))) are 44.8 °C and -29.6 kcal/mol.
Taken in the same sequence, the figures for GATTTACGAAAGTAATC (((.(((....)))))) were 32 °C and -17.8 kcal/mol.
Taken in the same sequence, the figures for GTATCTCCGAAAGGATAC (((..(((....)))))) were 30.7 °C and -19.6 kcal/mol.
Turning to GTCGGCCGAAAGGCGAC (((.(((....)))))), the Tm in series [1] worked out at 67.2 °C. Besides, the folding enthalpy in series [2] is -21.9 kcal/mol.
On to GGGTTCGGAAACGAACTC (.(((((....))))).), for which the Tm in series [1] was 53.8 °C. In series [2], the folding enthalpy was -23.3 kcal/mol.
Turning to GCATCCGAAAGGAAATGC ((((((....)))..))), in series [1], the Tm was 46.1 °C. In addition, in series [2], the folding enthalpy is -25.3 kcal/mol.
On the same counts, the results for GGTTCACGAAAGTGTACC (((.(((....))).))) are 52.4 °C and -36.4 kcal/mol.
Taken in the same sequence, the figures for GGATATACGAAAGTATCC (((..(((....)))))) were 36 °C and -16.9 kcal/mol.
On to GATTGCGAAAGCAAGATC ((((((....)))..))), for which the Tm in series [1] worked out at 50.2 °C. The folding enthalpy in series [2] is -14.8 kcal/mol.
As for GATTGAGAAATCAATC ((((((....)))))), the Tm in series [1] was found to be 45.5 °C. Besides, the folding enthalpy in series [2] was -25.9 kcal/mol.
Take GATCCGAGATCGGATC ((((((....)))))): the Tm in series [1] was found to be 56.4 °C. For the same sequence, in series [2], the folding enthalpy is -42.3 kcal/mol.
In the case of GCTGTCGAAAGACAGAGC ((((((....)))..))), the Tm in series [1] stood at 54.8 °C. Also, in series [2], the folding enthalpy was -13.6 kcal/mol.
On the same counts, the results for GCGGAGCGAAAGCTAGGC ((..(((....)))..)) are 41.9 °C and -9.5 kcal/mol.
With GGCGTAGCGAAAGCTGCC (((..(((....)))))), in series [1], the Tm came to 55.3 °C. Further, the folding enthalpy in series [2] is -21.9 kcal/mol.
Taken in the same sequence, the figures for GGCACCGGAAACGGCGCC (((.(((....))).))) were 61.2 °C and -52.6 kcal/mol.
On the same counts, the results for GGTTCAGGAAACTGGACC (((.(((....))).))) are 50.7 °C and -44.8 kcal/mol.
Taken in the same sequence, the figures for CGATGCGGAAACGCTTCG (((.(((....))).))) were 53 °C and -41.7 kcal/mol.
For GATCTCAGGGAGATC ((((((...)))))), the Tm in series [1] turned out to be 54.5 °C. Further, the folding enthalpy in series [2] was -29.5 kcal/mol.
On the same counts, the results for GATCTCAGGCGAGATC ((((((....)))))) are 51.5 °C and -27.7 kcal/mol.
On the same counts, the results for GCTGCCGAAAGGCTAGC ((((((....))).))) are 59.6 °C and -16.7 kcal/mol.
Taken in the same sequence, the figures for GTCAAAGGAAACCTTGAC (((((.(....).))))) were 38.2 °C and -26.9 kcal/mol.
As to GTGTATCGAAAGATGCAC (((.(((....))).))), the Tm in series [1] was determined as 53.6 °C. For the same sequence, in series [2], the folding enthalpy was -41.9 kcal/mol.
On to GTGTGCGGAAACGTGCAC (((..((....))..))), for which the Tm in series [1] was 52.9 °C. The folding enthalpy in series [2] is -38.2 kcal/mol.

The values above are taken from the array DNA melting data of Ke et al. (doi:10.1101/2024.01.08.574731).
